The list is not random: actives were taken first. Their share in the collection is about 2.9%.
TRPC4 PAM: allosterically enhances the mouse TRPC4 cation channel; Q9QUQ5; HEK293 TRPC4beta/mu-opioid, DAMGO EC20, Fluo-4 Ca2+ flux; active compounds read high; B-score at 10 µM; actives 0.42% (n = 310,000);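 active means B-score of calcium response area above 5 SD of library B-scores, with initial fluorescence ratio within 5 SD of library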;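 further: B-score of integrated fluorescence ratio over time as area under calcium response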
TRPC6 activator: activates the mouse TRPC6 cation channel; Q61143; HEK293-TRPC6 membrane potential dye fluorescence; active compounds read high; B-score at 10 µM; actives 0.13% (n = 310,000);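 active means B-score of the integrated fluorescence ratio above library mean plus 3 SD, and starting fluorescence ratio within library mean plus 5 SD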;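 further: higher score means more depolarization so channel activation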
Kir21 block: blocks the mouse Kir2.1 inward-rectifier potassium channel | HEK293-Kir2.1, FluxOR thallium flux fluorescence; active compounds read low | B-score at 10 µM | actives 0.85% (n = 310,000);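 active means fluorescence ratio B-score at or below minus 3 SD of library scores, with starting-brightness B-score within 2 SD, cut at about -4.2 in these data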;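 further: channel flux triggered by added potassium and thallium sulfate stimulus; B-score of peak minus minimum fluorescence over baseline after thallium stimulus; more negative B-score means stronger Kir2.1 block with less thallium influx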
Target sequence (P35561 whole entry, looked up): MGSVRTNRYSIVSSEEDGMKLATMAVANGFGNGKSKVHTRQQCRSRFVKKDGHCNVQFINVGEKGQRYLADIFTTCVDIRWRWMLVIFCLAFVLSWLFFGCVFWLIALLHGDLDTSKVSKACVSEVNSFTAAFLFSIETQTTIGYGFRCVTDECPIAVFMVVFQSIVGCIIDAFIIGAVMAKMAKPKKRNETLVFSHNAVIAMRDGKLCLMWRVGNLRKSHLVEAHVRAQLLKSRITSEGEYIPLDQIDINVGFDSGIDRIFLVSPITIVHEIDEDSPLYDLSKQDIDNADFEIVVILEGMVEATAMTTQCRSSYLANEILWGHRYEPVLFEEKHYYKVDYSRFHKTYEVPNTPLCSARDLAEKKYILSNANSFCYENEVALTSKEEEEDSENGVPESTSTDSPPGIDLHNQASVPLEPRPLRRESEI
TRPC4 block: inhibitors of mouse TRPC4 channel. Q9QUQ5. HEK293 TRPC4beta/mu-opioid, DAMGO-evoked Fluo4 calcium flux; active compounds read low. B-score at 10 µM. actives 0.39% (n = 300,000);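 active means B-score over 3 SD under the library average, no early fluorescence shift, positive overall ratio signal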
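Assay system: HEK293 cells with stable TRPC4beta plus mu-opioid receptor expression. Dosing: single dose. Measured by: Fluo4 Ca2+ flux fluorescence. Also added: DAMGO in two steps, submaximal then maximal. Read-out: B score from integrated Fluo4 fluorescence ratio.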
TRPC6 inhibitor: mouse TRPC6 channel inhibition; actives 1.1% (n = 310,000); B-score at 10 µM; HEK293-TRPC6, membrane potential dye, ACh-evoked depolarization; active compounds read low; Q61143;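 active means B-score under library mean minus 3 SD, initial fluorescence not abnormally high, positive integrated signal ratio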;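 further: B-score derived from integrated fluorescence ratio over the kinetic read; more negative B-score means stronger inhibition of depolarization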
TRPC4 agonist: TRPC4 (mouse) channel activation. Q9QUQ5. HEK293 TRPC4beta/mu-opioid, Fluo4 calcium fluorescence; active compounds read high. B-score at 10 µM. actives 0.49% (n = 310,000). AID 2237;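 active means B-score above 5 SD of library B-scores, and initial fluorescence ratio not above library mean plus 5 SD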;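 further: positive B-score marks a calcium rise read as TRPC4 activation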
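System – HEK293 cells stably co-expressing mouse TRPC4beta and mu-opioid receptor · Signal – Fluo4 calcium-sensitive dye fluorescence, kinetic, 1 Hz baseline · Benchmarks – buffer (low) and maximal DAMGO (high) · Read-out – B score of integrated fluorescence ratio per well · Incubation – dye loading 45 min room temperature, 110 s kinetic read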
TRPC4 sel inh 2: second selectivity test of TRPC6 inhibitors: effect on mouse TRPC4 | shares compounds with TRPC6 inhibitor | HEK293 TRPC4/MOR, membrane potential dye fluorescence; channel activated by saturating DAMGO dose | inhibition, % at 10 µM | actives 42% (n = 920);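 active means compounds whose fluorescence signal differed from control wells by over 3 SD, either direction, in both duplicate plates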
TRPC4 spec: mouse TRPC4 off-target activity of TRPC6 inhibitors. shares compounds with TRPC6 inhibitor. HEK293 TRPC4/mu-opioid, membrane potential fluorescence. activity change, negative = inhibition, % at 10 µM. actives 61% (n = 920). AID 2777;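 active means rise or fall in signal beyond 3 SD of buffer-only wells in both replicate plates, either sign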;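 further: integrated kinetic ratio of fluorescence range over baseline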
HEK293 MPD ctr 2-1: second counter-screen for TRPC6 inhibitors: parental HEK293 cells; signal change vs control, % at 10 µM; parental HEK293 membrane potential dye fluorescence; maximal acetylcholine challenge after compound addition; shares compounds with TRPC6 inhibitor; AID 2779; actives 31% (n = 920);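 active means membrane potential signal moving either way by over 3 SD of the maximum-effect control, in both duplicate plates, meaning non-specific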
HEK293 MPD ctr-1: counter-screen for TRPC6 inhibitors: effect in parental HEK293 cells | actives 60% (n = 920) | parental HEK293 membrane potential dye fluorescence | shares compounds with TRPC6 inhibitor | membrane potential signal change, % at 10 µM;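 active means membrane potential signal shifting up or down by more than 3 SD of buffer-only wells, on both duplicate plates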
HEK293 MPD ctr-2: checks TRPC6 modulator effects in parental HEK293 cells | shares compounds with TRPC6 inhibitor | membrane potential dye fluorescence | membrane potential signal change, % at 10 µM | actives 51% (n = 2,400) | AID 488924;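 active means membrane potential signal moves up or down beyond 5 SD from buffer-only wells, on both duplicate plates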
HEK293 MPD ctr 2-2: second counter-screen for TRPC6 modulators: effect in parental HEK293 cells; actives 14% (n = 2,400); AID 488926; inhibition, % at 10 µM; shares compounds with TRPC6 inhibitor; membrane potential dye fluorescence; after compound, maximal acetylcholine stimulation;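 active means membrane potential signal drops by more than 5 SD from the mean control signal, in both duplicate plates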;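 further: plate controls were acetylcholine ECmax control wells for no effect and buffer only wells for full effect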
TRPC4/MOR mod: tests whether TRPC6 modulators also affect mouse TRPC4 | HEK293 TRPC4/mu-opioid, membrane potential fluorescence | AID 488927 | actives 69% (n = 2,400) | shares compounds with TRPC6 inhibitor | percent change from control (negative = decrease, positive = increase), % at 10 µM;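 active means membrane potential signal moved up or down beyond 5 SD of buffer control wells, in both duplicate plates, actives on both sides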;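 further: plate controls were assay buffer wells for no effect and DAMGO maximal-effect wells for full effect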
TRPC4/MOR inh 2: mouse TRPC4 off-target activity of TRPC6 modulators, second screen. shares compounds with TRPC6 inhibitor. HEK293 TRPC4/mu-opioid, membrane potential dye fluorescence; stimulated with maximal-effect DAMGO. inhibition, % at 10 µM. actives 55% (n = 2,400). AID 488928;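 active means drop in membrane potential signal beyond 5 SD of the control wells in both duplicate plates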;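 further: TRPC4 counter screen for TRPC6 hits run under conditions tuned for TRPC6 not TRPC4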
TRPC6 block conf: confirmation of mouse TRPC6 inhibitors. shares compounds with TRPC6 inhibitor. HEK293-TRPC6, membrane potential dye, ACh-evoked depolarization. inhibition, % at 10 µM. actives 43% (n = 3,300). AID 488960;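 active means fluorescence ratio falls more than 5 SD below the full-stimulation control mean, in both duplicate runs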;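 further: integrated fluorescence ratio of peak minus minimum over baseline after agonist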
TRPC6 act conf: mouse TRPC6 activator confirmation; shares compounds with TRPC6 inhibitor; HEK293-TRPC6 membrane potential dye fluorescence, FDSS; activation, % at 10 µM; actives 11% (n = 2,800); AID 488961;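 active means ratio signal rise beyond 5 SD above unstimulated control wells' mean, seen in both duplicate runs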;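 further: plate controls were buffer EC0 wells for no effect and acetylcholine ECmax response for full effect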
An asterisk follows results filed as active; i = inactive; / = no result shown.

SMILES | TRPC4 PAM | TRPC6 activator | Kir21 block | TRPC4 block | TRPC6 inhibitor | TRPC4 agonist | TRPC4 sel inh 2 | TRPC4 spec | HEK293 MPD ctr 2-1 | HEK293 MPD ctr-1 | HEK293 MPD ctr-2 | HEK293 MPD ctr 2-2 | TRPC4/MOR mod | TRPC4/MOR inh 2 | TRPC6 block conf | TRPC6 act conf
Cn1ccnc1C1CCCCN1Cc1nc(Cc2cccc(C(F)(F)F)c2)no1 (stereo unspecified) | i | i | 0.92 | i | -5.3* | i | / | / | / | / | 136%* | i | 32%* | 27%* | i | /
CC(C)CN(CCCNC(=O)CC1Oc2ccccc2NC1=O)CC(C)C (stereo unspecified) | i | i | 0.73 | i | i | i | / | / | / | / | / | / | / | / | / | /
O=C(N/N=C\c1c[nH]c2ccccc12)c1ccc(O)cc1 | i | i | -1.1 | i | i | i | / | / | / | / | / | / | / | / | / | /
CN(C)C(CNC(=O)c1ccc(NC(=O)c2cccs2)cc1)c1ccccc1 (stereo unspecified) | i | i | -1.1 | i | i | i | / | / | / | / | / | / | / | / | / | /
ClCc1nc2ccccc2n1Cc1ccccc1 | i | i | -5 | i | i | i | / | / | / | / | / | / | / | / | / | /
CCOC(=O)C1CCN(C(c2cc3ccc(C)c(C)c3[nH]c2=O)c2nnnn2C2CCCCC2)CC1 (stereo unspecified) | i | i | -0.01 | i | -8.8* | i | i | i | i | i | / | / | / | / | i | /
CCN(CC)CCCNC(=O)c1cc2nc3c(c(C(F)(F)F)n2n1)CCc1ccccc1-3 | i | i | 0.8 | i | -6.7* | i | 65%* | i | i | 0.8%* | / | / | / | / | i | i
CCC(=O)O/N=C(\N)c1ccc(Oc2cc(C)c(Cl)c(C)c2)c([N+](=O)[O-])c1 | i | i | -0.04 | i | i | i | / | / | / | / | / | / | / | / | / | /
CCCCCn1c2c(c(=N)c3ccccc31)CCC2 | i | i | 0.29 | -8* | -8.1* | i | 56%* | -26%* | 20%* | -388%* | / | / | / | / | 71%* | i
Cc1ccc(NC(=O)CSCC(=O)Nc2ccc(N3CCOCC3)c(Cl)c2)cc1 | i | i | 0.65 | i | -5.7* | i | / | / | / | / | i | i | i | i | i | i
O=C(O)C1CC(c2ccccc2)=Nc2ccccc2S1 (stereo unspecified) | i | i | 1.8 | i | -5.3* | i | / | / | / | / | 136%* | i | 28%* | i | i | /
Cc1cccc(CNc2ncc(-c3cccc([N+](=O)[O-])c3)n2C)c1 | i | i | -0.9 | i | -5.9* | i | / | / | / | / | -74%* | i | -26%* | 57%* | i | i
Cc1cc(NCCCn2ccnc2)n2nc(-c3ccc(F)cc3)cc2n1 | i | i | -3.1 | i | -10* | i | / | / | / | / | -300%* | 92%* | -54%* | 62%* | 72%* | i
COc1ccc(/C=[N+](\[O-])C2N(c3ccccc3)C(=S)SC2(C)C)cc1OC (stereo unspecified) | i | i | 0.26 | i | i | i | / | / | / | / | / | / | / | / | / | /
O=C(NCCCN1CCCC1=O)c1ccc(S(=O)(=O)Nc2cccc(C(F)(F)F)c2)cc1 | i | i | 0.79 | i | i | i | / | / | / | / | / | / | / | / | / | /
Cc1cc(OCCCCCN2CCCC2)ccc1Cl | i | i | -0.13 | i | i | i | / | / | / | / | / | / | / | / | / | /
COc1ccc(OC)c(Nc2cc(C)nc3ccc(C)cc23)c1 | i | i | -1.5 | -6* | -7.5* | i | 52%* | -15%* | i | -239%* | / | / | / | / | 67%* | i
COc1cc(-c2nc(CN3CCN(C(=O)c4ccco4)CC3)c(C)o2)ccc1F | i | 12* | -1.5 | i | -6.3* | i | / | / | / | / | i | i | 12%* | i | 62%* | 139%*
O=C(COc1ccc([N+](=O)[O-])cc1)NCCC1=CCCCC1 | i | i | -0.32 | i | i | i | / | / | / | / | / | / | / | / | / | /
CN1CCN(Cc2ccc(Sc3ccc(Cl)cc3)c([N+](=O)[O-])c2)CC1 | i | i | -5.3* | i | -6.5* | i | / | / | / | / | i | i | -14%* | 52%* | 44%* | i
Cc1cccc(-c2cc3nc(C)c(C)c(NCCCn4ccnc4)n3n2)c1 | i | i | -1.1 | i | -7.4* | i | 58%* | -18%* | i | i | / | / | / | / | 76%* | i
COc1ccc(NC(=O)CSc2nc3ccccc3c(=O)n2CCCN2CCC(C)CC2)c(OC)c1 | i | i | -3 | i | -9.2* | i | 22%* | i | i | 5.8%* | / | / | / | / | 57%* | i
Cc1c(C)n(Cc2ccccc2)c2ccc(C(=O)OCCN(C)C)cc12 | i | i | -9.5* | i | -6* | i | / | / | / | / | i | i | i | 72%* | 56%* | i
COc1cc2c(cc1OC)-c1c(OC)c(OC)cc3ccnc(c13)C2=O | i | i | 1.6 | i | -7.9* | i | 63%* | -26%* | -58%* | -426%* | / | / | / | / | 54%* | i
CCC1CCCCN1C(=O)CSc1nnc(-c2c[nH]c3ccccc23)o1 (stereo unspecified) | i | i | -2.2 | i | i | i | / | / | / | / | / | / | / | / | / | /

Bioassay records as filed in PubChem BioAssay.
